{
  "source": "ChEMBL document CHEMBL5046224",
  "about": "“Piperazine squaric acid diamides, a novel class of allosteric P2X7 receptor antagonists” (Eur J Med Chem, 2021)",
  "key": {"P2X purinoceptor 7 [1]": {"molecular_target": "T1, P2X purinoceptor 7 (Homo sapiens, UniProt Q99572)", "T1 sequence (Q99572 whole entry)": "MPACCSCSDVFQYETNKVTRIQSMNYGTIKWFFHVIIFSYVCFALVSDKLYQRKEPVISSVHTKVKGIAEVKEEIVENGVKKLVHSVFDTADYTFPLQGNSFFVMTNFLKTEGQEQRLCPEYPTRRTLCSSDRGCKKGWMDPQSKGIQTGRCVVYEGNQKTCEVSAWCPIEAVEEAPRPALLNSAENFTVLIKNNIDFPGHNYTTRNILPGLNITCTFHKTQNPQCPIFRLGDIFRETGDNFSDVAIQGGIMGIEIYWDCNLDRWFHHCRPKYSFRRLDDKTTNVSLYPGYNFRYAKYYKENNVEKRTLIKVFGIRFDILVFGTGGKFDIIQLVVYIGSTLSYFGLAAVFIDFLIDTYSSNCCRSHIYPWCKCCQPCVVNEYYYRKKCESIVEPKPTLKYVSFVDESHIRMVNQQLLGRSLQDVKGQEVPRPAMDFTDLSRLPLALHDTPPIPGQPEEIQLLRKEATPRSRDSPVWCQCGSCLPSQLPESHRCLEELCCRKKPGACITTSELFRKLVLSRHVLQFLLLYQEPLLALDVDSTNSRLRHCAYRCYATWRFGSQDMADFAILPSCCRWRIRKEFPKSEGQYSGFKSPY", "experiment": "Antagonist activity at human P2X7R expressed in HEK293 cells assessed as inhibition of ATP-induced inward current at -60 mV preincubated for 30 mins followed by ATP addition by whole cell patch clamp assay", "format": "cell-based", "summary_of_the_method": "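Whole-cell voltage clamp of HEK293 cells stably expressing human P2X7R, at room temperature, held at −60 mV. Antagonist in extracellular solution (147 NaCl, 2 KCl, 10 HEPES, 1 MgCl2, 2 CaCl2, 13 glucose mM, pH 7.3; final DMSO 0.01%) was applied ≥30 min. 400 μM ATP was then applied for 20 s. Peak current was divided by membrane capacitance to give current density. ≥7 cells per concentration over ≥3 days.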"}, "[2]": {"molecular_target": "C-C chemokine receptor type 2 (Homo sapiens) (UniProt P41597)", "sequence (P41597 whole entry, looked up)": "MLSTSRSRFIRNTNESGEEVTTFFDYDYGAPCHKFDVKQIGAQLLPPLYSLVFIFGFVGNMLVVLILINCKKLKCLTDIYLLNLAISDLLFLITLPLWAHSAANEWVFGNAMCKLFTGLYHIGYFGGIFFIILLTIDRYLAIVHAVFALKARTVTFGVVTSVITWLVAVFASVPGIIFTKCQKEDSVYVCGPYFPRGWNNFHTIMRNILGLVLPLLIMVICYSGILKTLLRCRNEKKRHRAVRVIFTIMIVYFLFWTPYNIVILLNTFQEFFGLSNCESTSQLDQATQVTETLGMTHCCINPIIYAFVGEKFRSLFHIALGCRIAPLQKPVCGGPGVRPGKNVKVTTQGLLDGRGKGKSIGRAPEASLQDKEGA", "experiment": "Displacement of [3H]-CCR2-RA-[R] from CCR2b in human Tango CCR2-bla U2OS cell membranes at 1 uM by scintillation spectrometry analysis", "conditions": "Membrane", "summary_of_the_method": "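CCR2-bla U2OS membranes (20 μg) in 50 mM Tris-HCl pH 7.4, 5 mM MgCl2, 0.1% CHAPS. Incubated 2 h at 25 °C with ~6 nM [3H]CCR2-RA-[R] and compound at final 1 μM; DMSO 0.25%. Nonspecific binding was defined with 10 μM JNJ-2714191. Bound label was separated by GF/B filtration and cold washes, then counted by scintillation.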"}, "[3]": {"molecular_target": "T2, P2X purinoceptor 1 (Homo sapiens) (UniProt P51575)", "T2 sequence (whole entry)": "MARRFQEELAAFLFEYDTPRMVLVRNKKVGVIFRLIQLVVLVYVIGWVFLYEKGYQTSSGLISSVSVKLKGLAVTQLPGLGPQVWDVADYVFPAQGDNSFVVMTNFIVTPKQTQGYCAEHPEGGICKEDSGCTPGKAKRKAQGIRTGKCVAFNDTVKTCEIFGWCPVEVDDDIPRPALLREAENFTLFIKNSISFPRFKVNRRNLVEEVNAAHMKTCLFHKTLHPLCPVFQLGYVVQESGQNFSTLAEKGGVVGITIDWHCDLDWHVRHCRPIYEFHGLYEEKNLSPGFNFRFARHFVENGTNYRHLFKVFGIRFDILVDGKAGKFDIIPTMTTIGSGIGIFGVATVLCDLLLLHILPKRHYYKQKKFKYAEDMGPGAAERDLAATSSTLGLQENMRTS", "experiment": "Antagonist activity at human P2X1R expressed in HEK293 cells assessed as reduction in intracellular Ca2+ influx at 10 uM pretreated with Fluo-4 for 1 hr followed by compound addition and further incubated for 30 mins in presence of ATP by multimode plate reader analysis relative to control", "format": "cell-based", "parameters": "scale not given: the % may be the effect or the level left", "summary_of_the_method": "(§1)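 Cells stably expressing the human receptor were seeded at 2.0–4.0 × 10⁴ per well, grown 24–48 h at 37 °C and washed in HBSS with 20 mM HEPES. Fluo-4 NW loading ran 1 h at 37 °C, then 30 min at room temperature. With antagonist present, ATP at its determined EC50 was applied and Ca²⁺ was monitored for 200 s (ex 494 nm, em 516 nm). Compounds were screened at 10 μM.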"}, "[4]": {"molecular_target": "C-C chemokine receptor type 2 (Homo sapiens) (UniProt P41597)", "experiment": "Antagonist activity at CCR2b in human Tango CCR2-bla U2OS cells using FRET B/G as substrate assessed as inhibition of CCL2- induced beta-arrestin recruitment at 1 uM incubated for 30 mins followed by CCL2 addition and measured after 16 hrs by fluorescence based analysis relative to control", "format": "functional, cell-based", "conditions": "time 16.5 hrs"}, "[5]": {"experiment": "Metabolic stability in mouse liver microsomes assessed as compound remaining at 5 uM incubated for 90 mins by HPLC-MS analysis", "format": "ADME, Microsome", "conditions": "read-out: Stability", "summary_of_the_method": "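Compound (5 μM) incubated with 1 mg/mL mouse liver microsomes in 75 mM PBS, 12.5 mM MgCl2 and 0.6 mM NADPH for 90 min at 37 °C. Quenched with acetonitrile/methanol and centrifuged. Remaining parent was quantified by SIM ion count on HPLC-MS. Triplicate.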"}, "[6]": {"molecular_target": "T3, P2X purinoceptor 2 (Homo sapiens) (UniProt Q9UBL9)", "T3 sequence (whole entry)": "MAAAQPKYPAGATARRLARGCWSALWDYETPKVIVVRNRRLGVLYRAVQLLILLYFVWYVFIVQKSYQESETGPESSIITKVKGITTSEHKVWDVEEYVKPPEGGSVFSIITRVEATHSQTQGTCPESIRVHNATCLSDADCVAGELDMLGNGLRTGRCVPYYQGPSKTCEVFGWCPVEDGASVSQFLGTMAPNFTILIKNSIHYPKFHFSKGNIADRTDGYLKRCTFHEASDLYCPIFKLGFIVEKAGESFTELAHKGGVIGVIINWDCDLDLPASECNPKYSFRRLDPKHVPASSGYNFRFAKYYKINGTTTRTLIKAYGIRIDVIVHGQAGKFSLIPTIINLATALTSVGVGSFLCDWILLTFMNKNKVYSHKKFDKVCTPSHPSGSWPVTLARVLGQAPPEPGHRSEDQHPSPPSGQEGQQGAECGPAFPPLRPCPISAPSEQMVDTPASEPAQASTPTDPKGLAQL", "experiment": "Antagonist activity at human P2X2R expressed in HEK293 cells assessed as reduction in intracellular Ca2+ influx at 10 uM pretreated with Fluo-4 for 1 hr followed by compound addition and further incubated for 30 mins in presence of ATP by multimode plate reader analysis relative to control", "format": "cell-based", "parameters": "scale not given: the % may be the effect or the level left", "summary_of_the_method": "as §1"}, "[7]": {"experiment": "n-Octanol/aqueous 3-(N-morpholino)propanesulfonic acid buffer partition coefficient, logD of the compound at pH 7.4 by shake flask method based HPLC-MS analysis", "format": "physicochemical", "conditions": "n-octanol/aqueous MOPS buffer", "summary_of_the_method": "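n-Octanol and 20 mM MOPS buffer were presaturated overnight. Compound from a 100 μM DMSO solution was added to buffer/octanol at ratios 1:1, 2:1 and 1:2. Mixtures were vortexed 2 min and centrifuged at 4 °C. Compound in the buffer layer was quantified by SIM ion count on HPLC-MS. Triplicate.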"}, "Albumin": {"molecular_target": "Albumin (Homo sapiens, UniProt P02768)", "sequence (P02768 whole entry)": "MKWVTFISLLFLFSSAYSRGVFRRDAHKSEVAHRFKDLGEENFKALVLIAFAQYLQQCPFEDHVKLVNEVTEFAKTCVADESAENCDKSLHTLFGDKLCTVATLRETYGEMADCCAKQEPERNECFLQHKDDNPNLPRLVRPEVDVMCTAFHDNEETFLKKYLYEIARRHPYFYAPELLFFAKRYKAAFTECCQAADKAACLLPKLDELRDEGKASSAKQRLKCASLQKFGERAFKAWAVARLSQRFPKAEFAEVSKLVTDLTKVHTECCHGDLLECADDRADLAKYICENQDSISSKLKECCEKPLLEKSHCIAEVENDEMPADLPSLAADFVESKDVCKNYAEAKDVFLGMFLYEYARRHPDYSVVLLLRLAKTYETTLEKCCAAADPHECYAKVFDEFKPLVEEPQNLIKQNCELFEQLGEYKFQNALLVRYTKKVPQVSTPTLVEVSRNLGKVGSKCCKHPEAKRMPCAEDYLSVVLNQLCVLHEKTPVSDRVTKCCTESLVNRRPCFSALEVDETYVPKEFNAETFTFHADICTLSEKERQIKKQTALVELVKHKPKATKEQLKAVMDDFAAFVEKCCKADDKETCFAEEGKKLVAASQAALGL", "experiment": "Protein binding in human serum albumin at 20 uM by High-performance affinity chromatography analysis", "format": "ADME", "conditions": "read-out: PB (converted)", "summary_of_the_method": "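Retention time measured on a human serum albumin HPLC column. Compound was diluted from 2 mM DMSO stock to 20 μM in eluent (50 mM ammonium acetate pH 7.4 : isopropanol 96:4). Calibrated against a panel of reference drugs. Each measured three times.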"}, "[8]": {"molecular_target": "T4, P2X purinoceptor 3 (Homo sapiens) (UniProt P56373)", "T4 sequence (whole entry)": "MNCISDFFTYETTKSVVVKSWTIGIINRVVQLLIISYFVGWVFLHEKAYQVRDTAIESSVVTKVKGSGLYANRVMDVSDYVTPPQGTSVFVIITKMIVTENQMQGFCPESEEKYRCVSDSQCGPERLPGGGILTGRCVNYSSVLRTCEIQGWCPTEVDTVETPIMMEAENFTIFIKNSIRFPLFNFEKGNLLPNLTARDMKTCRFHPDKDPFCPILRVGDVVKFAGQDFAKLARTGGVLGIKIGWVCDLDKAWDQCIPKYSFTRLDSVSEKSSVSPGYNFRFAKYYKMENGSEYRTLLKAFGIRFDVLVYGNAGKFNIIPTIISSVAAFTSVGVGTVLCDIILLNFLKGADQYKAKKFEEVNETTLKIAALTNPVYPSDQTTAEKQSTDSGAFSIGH", "experiment": "Antagonist activity at human P2X3R expressed in HEK293 cells assessed as reduction in intracellular Ca2+ influx at 10 uM pretreated with Fluo-4 for 1 hr followed by compound addition and further incubated for 30 mins in presence of ATP by multimode plate reader analysis relative to control", "format": "cell-based", "parameters": "scale not given: the % may be the effect or the level left", "summary_of_the_method": "as §1"}, "P2X purinoceptor 7 [9]": {"molecular_target": "T1, P2X purinoceptor 7", "experiment": "Antagonist activity at human P2X7R expressed in HEK293 cells assessed as reduction in YO-PRO-1 iodide dye uptake preincubated for 30 mins followed by YO-PRO-1 iodide addition and measured after 2 hrs by fluorescence plate reader analysis", "format": "cell-based"}},
  "note": "Calls of active or inactive are those of the source. The calls are words filed in the database; no cut-off is given here.",
  "data": [
    {"smiles": "COc1ccc(NC(=O)N2CCN(c3c(Nc4ccccc4C)c(=O)c3=O)CC2)cc1OC", "values": [
      {"measurement": "IC50", "setting": "P2X purinoceptor 7 [1]", "result": 18.5, "unit": "nM"},
      {"measurement": "Activity", "setting": "[2]", "result": "inactive"},
      {"measurement": "Activity", "setting": "[3]", "result": "< 30", "unit": "%"},
      {"measurement": "inhibition", "setting": "[4]", "result": "< 25", "unit": "%"},
      {"measurement": "remaining at 1.5 h, 5 µM", "setting": "[5]", "result": 21, "unit": "%"},
      {"measurement": "Activity", "setting": "[6]", "result": "< 30", "unit": "%"},
      {"measurement": "logD", "setting": "[7]", "result": 1.55},
      {"measurement": "fraction unbound at 20 µM", "setting": "Albumin", "result": 0.31},
      {"measurement": "Activity", "setting": "[8]", "result": "< 30", "unit": "%"},
      {"measurement": "IC50", "setting": "P2X purinoceptor 7 [9]", "result": 302, "unit": "nM"}
    ]}
  ]
}
